Laboratory results as given in ChEMBL document CHEMBL4177753, “Structural Modification of Natural Product Ganomycin I Leading to Discovery of a α-Glucosidase and HMG-CoA Reductase Dual Inhibitor Improving Obesity and Metabolic Dysfunction in Vivo” (J Med Chem, 2018).
Activity calls are given as the source filed them.

How the values were obtained:
[1] = tested on: Mus musculus; experiment: Hypolipidemic activity in antibiotic-treated ob/ob mouse assessed as decrease in hepatic LDL-C levels at 3 mg/kg administered daily via oral gavage for 3 weeks; format: functional, organism-based
How it was run: (§1)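 Male ob/ob mice pretreated three weeks with ampicillin (1 g/L), vancomycin, neomycin, gentamycin and erythromycin. Groups of n = 8 given 3.0 mg/kg/day orally in soybean vehicle versus vehicle. Plasma and hepatic lipids, fasting glucose, OGTT (glucose 2 g/kg after overnight fast) and HbA1c measured.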

[2] = tested on: Mus musculus; experiment: Hypolipidemic activity in ob/ob mouse assessed as decrease in serum total cholesterol levels administered daily via oral gavage for 31 days; format: functional, organism-based
[3] = tested on: Mus musculus; experiment: Hypoglycemic activity in ob/ob mouse assessed as decrease in blood glucose AUC at 0.3 to 3 mg/kg administered daily via oral gavage for 27 days by ITT; format: functional, organism-based
How it was run: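 Male ob/ob or high-fat-diet C57BL/6J mice dosed daily by gavage at 0.3–3.0 mg/kg. OGTT: glucose 2 g/kg orally after overnight fast. ITT: insulin 0.6 U/kg i.p. after 4 h fast. Glucometer readings at 0, 40, 80 and 120 min; AUC computed from the curves.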

[4] = tested on: Mus musculus; experiment: Antiobesity activity in C57BL/6J DIO mouse assessed as reduction in weight gain at 3 mg/kg administered daily via oral gavage for 5 weeks relative to vehicle-treated control; format: functional; set-up: scale not given: the % may be the effect or the level left
How it was run: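 Male C57BL/6J mice on high-fat diet, n = 8 per group, grouped by blood glucose and body weight. Daily oral gavage at 0.3, 1.0 or 3.0 mg/kg in soybean vehicle for 5 weeks. Vehicle groups were on normal diet and on high-fat diet.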

[5] = tested on: Mus musculus; experiment: Toxicity in C57BL/6J mouse assessed as effect on plasma AST levels at 30 mg/kg administered daily via oral gavage for 3 months; format: organism-based; details: in vivo
How it was run: (§2)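 Long-term safety study in C57BL/6J mice, 20 male and 20 female, sorted by gender, blood glucose and body weight into four groups (n = 10 each). Treated groups of each sex got 30.0 mg/kg daily by oral gavage in soybean vehicle. Vehicle groups got an equal volume of soybean. Dosing ran three months, with behavior, survival, body weight, blood glucose, liver function and organ coefficients recorded.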

[6] = tested on: Mus musculus; experiment: Hypolipidemic activity in ob/ob mouse assessed as decrease in plasma LDL-C levels at 1 mg/kg administered daily via oral gavage for 31 days relative to vehicle-treated control; format: functional; set-up: scale not given: the % may be the effect or the level left
[7] = tested on: Mus musculus; experiment: Hypolipidemic activity in antibiotic-treated ob/ob mouse assessed as decrease in plasma total cholesterol levels at 3 mg/kg administered daily via oral gavage for 3 weeks; format: functional, organism-based; how it was run: as §1
[8] = tested on: Prevotella; experiment: Decrease in Prevotella levels in cecum of ob/ob mouse at 3 mg/kg administered daily via oral gavage for 31 days by 16S rRNA gene high-throughput sequencing method; format: functional, organism-based
How it was run: (§3)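 Male ob/ob mice dosed daily by gavage at 1.0 or 3.0 mg/kg, compared with vehicle group. DNA extracted from about 150 mg caecum contents. 16S rRNA V3–V4 region amplified and sequenced on Illumina HiSeq PE250. Community compared by NMDS/MRPP; discriminant taxa identified by LEfSe.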

[9] = tested on: Mus musculus; experiment: Reduction of plasma LPS levels in antibiotic-treated ob/ob mouse at 3 mg/kg administered daily via oral gavage for 3 weeks by ELISA; format: functional, organism-based
How it was run: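 Male ob/ob mice treated daily by gavage (soybean vehicle); plasma LPS and TNF-α quantified by ELISA kits. For antibiotic groups, ob/ob mice first received an oral antibiotic cocktail (ampicillin 1 g/L, vancomycin, neomycin, gentamycin, erythromycin) for three weeks, then 3.0 mg/kg/day; n = 8 per group.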

[10] = tested on: Mus musculus; experiment: Hypolipidemic activity in C57BL/6J DIO mouse assessed as decrease in plasma free fatty acid levels at 0.3 to 3 mg/kg administered daily via oral gavage for 5 weeks; format: functional, organism-based
How it was run: (§4)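 High-fat-diet male C57BL/6J mice, n = 8 per group, daily gavage at 0.3–3.0 mg/kg in soybean vehicle for 5 weeks. Serum total cholesterol, triglycerides and free fatty acids measured.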

[11] = tested on: Mus musculus; experiment: In vivo inhibition of alpha-glucosidase activity in ob/ob mouse assessed as reduction of blood glucose AUC at 0.3 to 3 mg/kg administered daily via oral gavage for 30 days by OSTT; format: functional, organism-based
How it was run: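 Male ob/ob mice given 0.3–3.0 mg/kg daily by gavage; after overnight fast, sucrose (OSTT) or maltose (OMTT) 4.0 g/kg given orally; blood glucose by glucose meter at 0, 40, 80 and 120 min; AUC calculated from the time course.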

[12] = Chemical stability of the compound at 0.4 mg/ml at room temperature after 3 weeks by HPLC method; format: physicochemical; details: 504 h
[13] = tested on: Mus musculus; experiment: Toxicity in C57BL/6J mouse assessed as effect on organ coefficients at 30 mg/kg administered daily via oral gavage for 3 months; format: organism-based; details: in vivo; how it was run: as §2
[14] = tested on: Mus musculus; experiment: Hypolipidemic activity in ob/ob mouse assessed as decrease in liver total cholesterol levels at 0.3 to 3 mg/kg administered daily via oral gavage for 31 days; format: functional, organism-based
[15] = Inhibition of rat small intestinal mucosal alpha-glucosidase using p-nitrophenyl-alpha-D-glucopyranoside as substrate by HPLC method
How it was run: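 Rat intestinal α-glucosidase; after incubation the product 4-nitrophenol is quantified at once by HPLC (gradient from 20% acetonitrile in water with 0.1‰ TFA to 100% acetonitrile over 10 min). Each concentration run 3 times in parallel; % inhibition from peak areas versus control minus control blank; IC50 from the concentration series.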

[16] = tested on: Mus musculus; experiment: Hypolipidemic activity in antibiotic-treated ob/ob mouse assessed as decrease in plasma triglycerides levels at 3 mg/kg administered daily via oral gavage for 3 weeks; format: functional, organism-based; how it was run: as §1
[17] = AUC (0 to infinity) in Sprague-Dawley rat at 2 mg/kg, po; format: ADME, organism-based; set-up: dose 2 mg/kg, route oral, time infinity; details: in vivo
How it was run: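 Male Sprague-Dawley rats (n = 6, 0.21–0.23 kg), single oral dose 2.0 mg/kg. Orbital blood sampled 0–16 h into heparinized tubes. Plasma was protein-precipitated with methanol, with internal standard added. Quantified by UPLC-ESI(+)-QTOF-MS in SIM mode on a C18 column with a methanol/0.3% formic acid water gradient. Linear range 0.54–107 ng/ml.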

[18] = tested on: Fusobacterium; experiment: Decrease in Fusobacterium levels in cecum of ob/ob mouse at 3 mg/kg administered daily via oral gavage for 31 days by 16S rRNA gene high-throughput sequencing method; format: functional, organism-based; how it was run: as §3
[19] = tested on: Gammaproteobacteria; experiment: Decrease in Gammaproteobacteria levels in cecum of ob/ob mouse at 1 to 3 mg/kg administered daily via oral gavage for 31 days by 16S rRNA gene high-throughput sequencing method; format: functional, organism-based; how it was run: as §3
[20] = tested on: Mus musculus; experiment: Hypolipidemic activity in C57BL/6J DIO mouse assessed as decrease in plasma triglyceride levels at 0.3 to 3 mg/kg administered daily via oral gavage for 5 weeks; format: functional, organism-based; how it was run: as §4
[21] = tested on: Oscillibacter; experiment: Decrease in Oscillibacter levels in cecum of ob/ob mouse at 3 mg/kg administered daily via oral gavage for 31 days by 16S rRNA gene high-throughput sequencing method; format: functional, organism-based; how it was run: as §3
[22] = tested on: Selenomonas; experiment: Decrease in Selenomonas levels in cecum of ob/ob mouse at 3 mg/kg administered daily via oral gavage for 31 days by 16S rRNA gene high-throughput sequencing method; format: functional, organism-based; how it was run: as §3
[23] = tested on: Mus musculus; experiment: Decrease in nitrate levels in ob/ob mouse colonic lumen at 3 mg/kg administered daily via oral gavage for 31 days by Griess assay; format: functional, organism-based
How it was run: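 Male ob/ob mice dosed daily by gavage in soybean vehicle. Nitrate measured in intestinal contents by Griess assay.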

[24] = tested on: Mus musculus; experiment: Hypolipidemic activity in antibiotic-treated ob/ob mouse assessed as decrease in hepatic triglycerides levels at 3 mg/kg administered daily via oral gavage for 3 weeks; format: functional, organism-based; how it was run: as §1

CC(C)=CCC/C(C)=C/CCC1=C[C@H](c2ccc(C(C)(C)C)cc2)OC1=O
Stable: Stability [12]
280 ng·h/mL: AUC(0-inf) [17]
40 nM: IC50 [15]
Non-Toxic: Activity [5] | Activity [13]
active: Activity [2] Dose-dependent effect | Activity [3] | Activity [8] | Activity [10] | inhibition [11] | Activity [14] | Activity [16] | Activity [18] | Activity [19] | Activity [20] | Activity [21] | Activity [22] | Activity [23]
25.4%: Activity [4]
43%: Activity [6]
inactive: Activity [1] | Activity [7] | Activity [9] | Activity [24]
